These results are taken from ChEMBL document CHEMBL1158614, “Synthesis and biological evaluation of azobicyclo[3.3.0] octane derivatives as dipeptidyl peptidase 4 inhibitors for the treatment of type 2 diabetes” (Bioorg Med Chem Lett, 2010).

Series [1] has as its target Dipeptidyl peptidase 4 (Homo sapiens, UniProt P27487).
Series [2] can be described thus: (§1) Apparent total oral clearance in Sprague-Dawley rat at 3 mg/kg, po. The class given is ADME, organism-based. Also on record: dose 3 mg/kg, route oral. As to conditions: Sprague-Dawley, in vivo. In outline: (§2)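 Single oral dose of 3.0 mg/kg given to Sprague-Dawley rats, n = 6. Plasma concentration–time profiles gave apparent total plasma clearance (CL_z/F), half-life, AUC0–t and peak plasma concentration (Cmax).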

The nature of series [3]: Half life in Sprague-Dawley rat at 3 mg/kg, po. The format is ADME, organism-based. On the set-up: dose 3 mg/kg, route oral. As to conditions: in vivo. In a few lines: as §2
Series [4] is described as follows: (§3) AUC (0 to t) in Sprague-Dawley rat at 3 mg/kg, po. The format is ADME, organism-based, Plasma. Also on record: dose 3 mg/kg, route oral. As to conditions: Sprague-Dawley, plasma. In outline:
as §2

Series [5] is described as follows: Cmax in Sprague-Dawley rat at 3 mg/kg, po. The class given is ADME, organism-based. As to conditions: in vivo. Also on record: dose 3 mg/kg, route oral. In outline:
as §2

The subject of series [6] is Mus musculus. Kind of series: Antidiabetic activity in ICR mouse assessed as reduction in glucose AUC (0 to 120) at 1 mg/kg, po pretreated 30 mins before glucose challenge measured after 120 mins by oral glucose tolerance test relative to control. The class given is functional, organism-based. Also on record: dose 1 mg/kg. In a few lines: (§4)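 Lean ICR mice were dosed orally at 1, 3 or 10 mg/kg 0.5 h before an oral glucose challenge. Blood glucose was followed over 0–120 min, and glucose AUC0–120 min was expressed as percent change versus vehicle control. Data are mean ± SEM, n = 5 per group; P versus control.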

Series [7] concerns Mus musculus. Kind of series: Antidiabetic activity in ICR mouse assessed as reduction in glucose AUC (0 to 120) at 3 mg/kg, po pretreated 30 mins before glucose challenge measured after 120 mins by oral glucose tolerance test relative to control. The format is functional, organism-based. On the set-up: dose 3 mg/kg. In a few lines:
as §4

Series [8] deals with Mus musculus. Kind of series: Antidiabetic activity in ICR mouse assessed as reduction in glucose AUC (0 to 120) at 10 mg/kg, po pretreated 30 mins before glucose challenge measured after 120 mins by oral glucose tolerance test relative to control. The format is functional, organism-based. Also on record: dose 10 mg/kg. In outline: as §4
Series [9] has as its system Cynomolgus monkey. Kind of series: animal or person. As to conditions: Macaca fascicularis, po, 5 h, read-out: Inhibition.
Series [10] concerns Cynomolgus monkey. Kind of series: animal or person. As to conditions: Macaca fascicularis, po, 9 h, read-out: Inhibition.
Series [11] deals with Cynomolgus monkey. Kind of series: animal or person. As to conditions: Macaca fascicularis, po, 12 h, read-out: Inhibition.
Series [12] deals with Rattus norvegicus. The description is as §1. The class given is ADME, organism-based. Also on record: dose 3 mg/kg, route oral. As to conditions: in vivo. In a few lines: as §2
Series [13] deals with Rattus norvegicus. The series is described as §3. As to conditions: in vivo. The class given is ADME, organism-based, Plasma. Also on record: dose 3 mg/kg, route oral. In a few lines:
as §2

Dipeptidyl peptidase 4, sequence (P27487 whole entry): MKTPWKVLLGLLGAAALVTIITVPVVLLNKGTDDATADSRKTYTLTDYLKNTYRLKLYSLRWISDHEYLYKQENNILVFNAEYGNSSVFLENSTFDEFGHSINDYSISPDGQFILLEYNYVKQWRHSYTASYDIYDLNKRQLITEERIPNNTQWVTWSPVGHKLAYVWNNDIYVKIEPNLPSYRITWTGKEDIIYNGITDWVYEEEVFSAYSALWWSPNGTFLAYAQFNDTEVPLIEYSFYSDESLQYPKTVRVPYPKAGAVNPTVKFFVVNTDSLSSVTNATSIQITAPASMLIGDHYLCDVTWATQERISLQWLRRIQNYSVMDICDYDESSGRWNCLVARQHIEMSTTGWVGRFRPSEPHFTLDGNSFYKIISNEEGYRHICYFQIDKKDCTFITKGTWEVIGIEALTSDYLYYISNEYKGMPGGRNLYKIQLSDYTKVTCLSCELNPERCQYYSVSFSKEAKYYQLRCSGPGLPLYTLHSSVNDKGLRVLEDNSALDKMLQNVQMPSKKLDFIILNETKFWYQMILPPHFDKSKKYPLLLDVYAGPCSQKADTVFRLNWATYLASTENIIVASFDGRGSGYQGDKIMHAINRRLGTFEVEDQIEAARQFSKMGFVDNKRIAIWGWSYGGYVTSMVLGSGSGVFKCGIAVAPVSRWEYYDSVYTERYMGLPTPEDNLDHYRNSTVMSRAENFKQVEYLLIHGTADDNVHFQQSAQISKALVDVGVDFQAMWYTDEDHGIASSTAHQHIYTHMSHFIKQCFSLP

Broadly, the IC50 is the concentration that inhibits the measured activity by half. The compound `CC(C)NC(=O)N1C[C@H]2C[C@@H](NCC(=O)N3CCC[C@H]3C#N)C[C@H]2C1` showed a half-inhibitory concentration (IC50) in [1] of 0.12 µM.
One may read the CL/F as the apparent clearance, not corrected for the fraction that reaches the circulation. One may read the half-life as the time in which the quantity being followed falls by half. A word on the AUC(0-t): it is exposure summed from dosing to a finite time, without extrapolation to infinity. A word on the Cmax: it is the highest concentration seen after dosing. For `CN(C)C(=O)N1C[C@H]2C[C@@H](NCC(=O)N3CCC[C@H]3C#N)C[C@H]2C1`, in series [2], the apparent clearance CL/F was 11.4 L/h/kg. The compound also showed a half-life in [3] of 56.4 min. This compound also came in with an AUC(0-t) in series [4] of 0.0687 µg·h/mL. In series [5], this compound yielded a Cmax of 0.0394 µg/mL. The results for the AUC in series [6], in series [7] and in series [8] were 39.7%, 42% and 45%, respectively. The inhibition in vivo at 20 mg/kg in series [9] is above 75%.
On to `N#C[C@@H]1CCCN1C(=O)CN[C@@H]1C[C@@H]2CN(C(=O)N3CCOCC3)C[C@@H]2C1`, for which the IC50 in series [1] stood at 0.05 µM.
Still for that read-out and setting: to `N#C[C@@H]1CCCN1C(=O)CN[C@@H]1C[C@@H]2CN(C(=O)N3CCCCC3)C[C@@H]2C1` belongs 0.069 µM.
As for `CN(C)C(=O)N1C[C@@H]2C[C@@](C)(NCC(=O)N3CCC[C@H]3C#N)C[C@@H]2C1`, the CL/F in series [2] was 33.8 L/h/kg. In addition, the half-life in series [3] is 54 min. Besides, in [4], the AUC(0-t) turned out to be 0.12 µg·h/mL. In series [5], this compound returned a maximum concentration (Cmax) of 0.146 µg/mL. The inhibition in vivo at 20 mg/kg was above 75% in series [10] and 51% in series [11].
In series [1], `N#C[C@@H]1CCCN1C(=O)CN[C@@H]1C[C@@H]2CN(C(=O)N3CCCC3)C[C@@H]2C1` gave an IC50 of 0.039 µM.
Turning to `N#C[C@@H]1CCCN1C(=O)CN[C@@H]1C[C@@H]2CN(C(=O)CO)C[C@@H]2C1`, the concentration for half-maximal inhibition (IC50) in [1] was 0.014 µM.
Take `CN(C)C(=O)N1C[C@@H]2C[C@](C)(NCC(=O)N3CCC[C@H]3C#N)C[C@@H]2C1`: the CL in series [12] amounted to 50.87 L/h/kg. Moreover, in [3], the half-life was 195 min. Further, the AUC in [13] came out at 0.2663 µg·h/mL. This compound also yielded a Cmax in [5] of 0.165 µg/mL. The figures for the inhibition in vivo at 20 mg/kg in [9] and in series [11] were above 75% and 38%, respectively.
`N#C[C@@H]1CCCN1C(=O)CNC12CC3CC(CC(O)(C3)C1)C2`: the values for the AUC in [6], in series [7] and in series [8] were 35.8%, 41.7% and 51.4%, respectively.
`COC(=O)N1C[C@H]2C[C@@H](NCC(=O)N3CCC[C@H]3C#N)C[C@H]2C1` displayed a 50% inhibitory concentration (IC50) in [1] of 0.024 µM.
